Only some compounds are listed: those with a hit (about 1.9% of all), similar ones and a draw of the others.
Fh CTSL1 inh: counter-screen for PFM18AAP inhibitors: inhibitors of F. hepatica cathepsin L1; recombinant F. hepatica cathepsin L1, Z-Leu-Arg-MCA fluorescence; inhibition, % at 5.96 µM; 300,000 compounds, 0.49% hits; AID 1906;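 active = inhibition above the mean of all tested compounds plus 3 SD, set per screening campaign, cut at about 17% in these data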
pCIP destab: p/CIP protein destabilization. Q05BA5. F442A p/CIP-EGFP cells, EGFP fluorescence, 16 h. decrease of EGFP signal, % at 10 µM. 290,000 compounds, 0.01% hits;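 active = EGFP signal decrease of at least 30% at 10 µM or well 3 SD below plate mean, unless failing retest; inactive = the rest, including hits failing retest or dose response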
Target sequence (Q05BA5 1-1403): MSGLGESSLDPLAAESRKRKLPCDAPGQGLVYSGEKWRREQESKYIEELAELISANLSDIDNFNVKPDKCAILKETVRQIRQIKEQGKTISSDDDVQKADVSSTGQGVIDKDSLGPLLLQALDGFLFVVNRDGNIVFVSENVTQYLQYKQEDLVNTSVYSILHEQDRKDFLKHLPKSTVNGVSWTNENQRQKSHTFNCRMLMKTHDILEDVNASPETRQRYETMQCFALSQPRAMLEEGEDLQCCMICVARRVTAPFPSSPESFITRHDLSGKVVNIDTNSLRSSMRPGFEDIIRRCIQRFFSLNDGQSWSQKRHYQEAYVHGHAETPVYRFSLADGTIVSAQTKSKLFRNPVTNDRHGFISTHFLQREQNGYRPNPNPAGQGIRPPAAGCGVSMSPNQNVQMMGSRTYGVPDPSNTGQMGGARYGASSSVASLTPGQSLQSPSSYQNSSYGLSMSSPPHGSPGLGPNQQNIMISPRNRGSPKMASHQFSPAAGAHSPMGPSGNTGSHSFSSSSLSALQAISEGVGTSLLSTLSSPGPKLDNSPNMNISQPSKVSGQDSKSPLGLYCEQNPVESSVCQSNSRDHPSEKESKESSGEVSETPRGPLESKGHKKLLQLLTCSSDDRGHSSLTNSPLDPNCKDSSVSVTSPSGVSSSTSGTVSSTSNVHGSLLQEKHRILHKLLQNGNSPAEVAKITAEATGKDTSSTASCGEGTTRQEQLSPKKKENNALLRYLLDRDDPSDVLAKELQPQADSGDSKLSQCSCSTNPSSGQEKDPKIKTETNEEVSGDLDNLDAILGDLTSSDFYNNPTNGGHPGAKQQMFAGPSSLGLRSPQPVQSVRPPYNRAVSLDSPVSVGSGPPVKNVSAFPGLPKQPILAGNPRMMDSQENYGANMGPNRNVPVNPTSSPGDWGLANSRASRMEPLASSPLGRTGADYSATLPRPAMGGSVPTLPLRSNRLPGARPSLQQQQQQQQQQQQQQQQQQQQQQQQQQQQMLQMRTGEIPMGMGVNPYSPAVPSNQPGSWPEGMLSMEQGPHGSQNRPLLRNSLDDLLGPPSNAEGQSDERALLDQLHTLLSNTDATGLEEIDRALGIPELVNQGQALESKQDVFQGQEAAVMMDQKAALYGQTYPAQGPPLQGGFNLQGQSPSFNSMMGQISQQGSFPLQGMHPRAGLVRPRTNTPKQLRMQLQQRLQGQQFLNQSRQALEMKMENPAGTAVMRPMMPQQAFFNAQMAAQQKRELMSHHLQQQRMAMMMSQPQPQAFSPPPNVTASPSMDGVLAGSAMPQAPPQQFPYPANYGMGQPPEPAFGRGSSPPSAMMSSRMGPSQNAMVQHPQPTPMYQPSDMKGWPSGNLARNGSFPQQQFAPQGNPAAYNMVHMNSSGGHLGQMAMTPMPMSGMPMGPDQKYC
T cell HTS: modulates CD8 T cell binding to vesicles; 2C CD8+ T cell-vesicle binding, flow cytometry; stronger effect = lower value; response (vesicle binding), % at 7 µM; 330,000 compounds, 0.068% hits;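 active = response, share of CD8 T cells binding vesicles, and their 90th percentile fluorescence all below set limits, cut at about 80% in these data, passing the limit was not always enough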;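 note: values below 100% mean blocked vesicle binding to the CD8+ T cells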
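material = purified 2C TCR transgenic mouse naive CD8+ T cells | controls = Unloaded micro-vesicles (low), QL9 vesicles with 0.7% DMSO (high) | detection = cytometric PE anti-B7-1 and Alexa647 anti-CD8 signals after 1% paraformaldehyde fixation | incubation = binding step 1.5 h, 37 °C, antibody labelling 20 min, ice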
UBC9 SUMO inh: inhibitors of human SUMOylation (UBC9); HTRF SUMOylation assay, SAE1/SAE2 + UBC9, in vitro; inhibition, % at 35 µM; 290,000 compounds, 0.36% hits; AID 2006; in the data active = inhibition above about 50%, passing the limit was not always enough
VIM-2 inh: inhibitors of Pseudomonas aeruginosa VIM-2 metallo-beta-lactamase | purified VIM-2, nitrocefin hydrolysis, epi-absorbance fluorescence | inhibition, % at 5.6 µM | 290,000 compounds, 0.89% hits | AID 1527;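 active = inhibition above the mean of all tested compounds plus 3 SD, cutoff set per screening run, cut at about 7.5% in these data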;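 note: red hydrolysis product quenches plate fluorescence so inhibitors raise well fluorescence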
IMP-1 inh-1: inhibitors of Pseudomonas aeruginosa IMP-1 metallo-beta-lactamase | purified IMP-1, nitrocefin hydrolysis, epi-absorbance fluorescence | inhibition, % at 5.6 µM | 290,000 compounds, 0.45% hits | AID 1556;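 active = inhibition above the mean plus 3 SD of all compounds in the same screening run, cut at about 4.5% in these data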
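System: purified recombinant IMP-1 beta-lactamase. Medium: Zinc- and detergent-supplemented HEPES buffer, pH 7.1. Compound: one 5.6 µM dose […]. Schedule: 15 min preincubation plus 25 min reaction at 25 °C. Technique: Epi-absorbance fluorescence, 480 nm excitation, 530 nm emission.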
IMP-1 inh-2: selectivity counter-screen for VIM-2 inhibitors: IMP-1 metallo-beta-lactamase inhibitors. shares compounds with VIM-2 inh. purified IMP-1, nitrocefin hydrolysis, epi-absorbance fluorescence. inhibition, % at 5.6 µM. 1,300 tested, under 10 active; call rule not given here
VIM-2 FRET inh: VIM-2 FRET inhibition, artifact counter-screen | shares compounds with VIM-2 inh | purified VIM-2, CCF2 FRET substrate hydrolysis | inhibition, % at 5.6 µM | 1,300 compounds, 23% hits | AID 1857;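 active = inhibition above the mean of all tested compounds plus 3 SD, cut at about 19% in these data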
TEM-1 inh: selectivity counter-screen for VIM-2 inhibitors: E. coli TEM-1 inhibitors | Purified TEM-1, nitrocefin hydrolysis, epi-absorbance fluorescence | AID 1866 | 1,300 compounds, 3% hits | shares compounds with VIM-2 inh | inhibition, % at 5.6 µM;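 active = inhibition above that campaign's mean inhibition plus 3 SD, cut at about 0.46% in these data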
VIM-2 inh conf: confirmation of P. aeruginosa VIM-2 metallo-beta-lactamase inhibitors; shares compounds with VIM-2 inh; 1,300 compounds, 96% hits; inhibition, % at 5.6 µM; purified VIM-2, nitrocefin hydrolysis, epi-absorbance;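 active = inhibition of the VIM-2 beta-lactamase enzyme above about 11% from the earlier first-round screen, limit read from the data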
Large screens that a line does not name were inactive (follow-up assays come after a bar, where shown).

Cc1ccc(CSc2ccc3nnc(-c4ccccn4)n3n2)cc1	VIM-2 inh 21 | IMP-1 inh-2 inactive | VIM-2 FRET inh inactive | TEM-1 inh inactive | VIM-2 inh conf 34
CN1CCC(OC(=O)c2ccccc2)CC1	none
O=C(NCc1nnc2c3ccccc3c(-c3ccccc3)nn12)c1ccccc1Cl	VIM-2 inh 17 | IMP-1 inh-2 inactive | VIM-2 FRET inh inactive | TEM-1 inh inactive | VIM-2 inh conf 27
CCCCN(C)C(=O)c1nc2ccccn2c1CN1CCN(C(=O)c2cccs2)CC1	none
Cc1ccc(C)c(CSc2ccc3nnc(-c4ccccn4)n3n2)c1	VIM-2 inh 14 | IMP-1 inh-2 inactive | VIM-2 FRET inh inactive | TEM-1 inh inactive | VIM-2 inh conf 25
O=C(Nc1ncccc1O)c1ccc(Oc2ccccc2)cc1	none
CCc1cccc(CC)c1NC(=O)CSc1nnc(CCC(=O)O)c(=O)[nH]1	none
CC1CCN(C(=O)C(Cc2ccccc2)NS(=O)(=O)c2ccc3c(c2)oc(=O)n3C)CC1 (stereo not given)	none
C=C(C)Cc1c(C)c(C#N)c2nc3ccccc3n2c1NCCCN(C)C	VIM-2 inh 29.3 | IMP-1 inh-2 inactive | VIM-2 FRET inh inactive | TEM-1 inh inactive | VIM-2 inh conf 45.1
Cc1c(OC(C)C(=O)NCc2cccnc2)ccc2c3c(c(=O)oc12)CCCC3 (stereo not given)	VIM-2 inh 13.6 | IMP-1 inh-2 inactive | VIM-2 FRET inh inactive | TEM-1 inh inactive | VIM-2 inh conf 24.0
Cc1nn(-c2ccccc2)c2nc3c(cc12)C(=O)CCC3	none
Cc1ccc(C2=Nc3ccc(Br)cc3C(c3ccncc3)=NN2)cc1	none
O=C(C1CCN(c2ncnc3c2sc2cccc(F)c23)CC1)N1CCCC1	VIM-2 inh 12.9 | IMP-1 inh-2 inactive | VIM-2 FRET inh inactive | TEM-1 inh inactive | VIM-2 inh conf 26.9
O=C(CCCC(=O)c1ccc(F)cc1)c1ccc(F)cc1	none
O=C(O)c1cc2ccc3ccccc3c2[nH]1	VIM-2 inh 13.7 | IMP-1 inh-2 inactive | VIM-2 FRET inh 18.4 | TEM-1 inh inactive | VIM-2 inh conf 15.7
O=C(NCCN1CCN(c2ccccc2)CC1)c1ccc2c(c1)[nH]c(=S)n1c3ccccc3nc21	none
Oc1ccc(-c2n[nH]c(=S)n2-c2ccc3c(c2)OCCO3)c(O)c1	VIM-2 inh 16.9 | IMP-1 inh-2 inactive | VIM-2 FRET inh 35.5 | TEM-1 inh inactive | VIM-2 inh conf 18.9
CN(C)c1nc(N(C)C)nc(N(C#N)CN2C(=O)c3ccccc3S2(=O)=O)n1	none
CCOC(=O)N1CCC(NC(=O)c2cc3c(C)nc4ccccc4c3o2)CC1	none
Cc1c(Br)cc(C(=O)OC2CCN(C)CC2)c(C)c1C	VIM-2 inh 13 | IMP-1 inh-2 inactive | VIM-2 FRET inh inactive | TEM-1 inh inactive | VIM-2 inh conf 17
Cc1ccc(S(=O)(=O)N2CCC(C(=O)OCC(=O)N(C)C3CCCCC3)CC2)cc1C	none (no result: pCIP destab, UBC9 SUMO inh, VIM-2 inh, IMP-1 inh-1)
COc1ccc(CNC(=O)CN2CCN(c3ccccc3O)CC2)cc1OC	none
COCc1cc(CN(C)C(=O)c2oc3c(F)cccc3c2C)[nH]n1	none
O=C(COC(=O)c1ccc(O)cc1O)Nc1cc(-c2ccccc2)nn1-c1ccccc1	none (no result: pCIP destab, UBC9 SUMO inh, VIM-2 inh, IMP-1 inh-1)
Cc1ccc(-c2nn3c(C)nnc3c3ccccc23)cc1S(=O)(=O)N1CCN(CCO)CC1	VIM-2 inh 61 | IMP-1 inh-2 inactive | VIM-2 FRET inh inactive | TEM-1 inh inactive | VIM-2 inh conf 73
COCCCNC(=O)c1cc2c(=O)n3cccc(C)c3nc2s1	VIM-2 inh 17.8 | IMP-1 inh-2 inactive | VIM-2 FRET inh inactive | TEM-1 inh inactive | VIM-2 inh conf 23.2
O=C1c2ccccc2-c2onc3c(N4CCN(CCO)CC4)cc(N4CCN(C(=O)c5ccco5)CC4)c1c23	VIM-2 inh 14.3 | IMP-1 inh-2 inactive | VIM-2 FRET inh inactive | TEM-1 inh inactive | VIM-2 inh conf 18.4
CNC(=S)N1CCN(c2ccc(Cl)c(Cl)c2)CC1	none
Cn1ncc(C(=O)N=S(C)(=O)c2ccccc2)c1[N+](=O)[O-] (stereo not given)	none
Cc1noc(C)c1S(=O)(=O)Nc1ccc2c(c1)C(=O)N([C@H](C)CO)C[C@H](C)[C@@H](CN(C)Cc1ccc(C(=O)O)cc1)O2	none (no result: Fh CTSL1 inh, pCIP destab, UBC9 SUMO inh, VIM-2 inh, IMP-1 inh-1)
CNC(=S)Nc1cccc(-c2cnc3ccccc3n2)c1	VIM-2 inh 13.9 | IMP-1 inh-2 inactive | VIM-2 FRET inh inactive | TEM-1 inh inactive | VIM-2 inh conf 9.1
CCCc1cc(NCCCN(C)C)n2c(nc3ccccc32)c1C#N	VIM-2 inh 20.6 | IMP-1 inh-2 inactive | VIM-2 FRET inh inactive | TEM-1 inh 2.0 | VIM-2 inh conf 35.1
Brc1ccc(CSc2ccc3nnc(-c4ccccn4)n3n2)cc1	VIM-2 inh 25 | IMP-1 inh-2 inactive | VIM-2 FRET inh inactive | TEM-1 inh inactive | VIM-2 inh conf 52
CN1CCN(c2ccc(NC(=O)COc3ccccc3[N+](=O)[O-])cc2)CC1	VIM-2 inh 44.6 | IMP-1 inh-2 inactive | VIM-2 FRET inh inactive | TEM-1 inh inactive | VIM-2 inh conf 65.6
Cc1ccsc1/C=N/N=C/c1sccc1C	none
CC(C)(C)c1ccc(-c2n[nH]c(=S)n2CC2CCCO2)cc1 (stereo not given)	none
